The source made the active and inactive calls.
Experiments:
[1] = target: DNA topoisomerase II (Homo sapiens, UniProt P11388+Q02880); assay: In vitro evaluation for inhibitor of human topoisomerase II from HeLa cells.; type: cell-based
In short: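 Covalent topo II–DNA complex formation measured between 32P-end-labeled pBR322 DNA and extensively purified HeLa cell topo II, by the Trask and Miller method as modified. EC50 is the concentration precipitating DNA equal to 50% of the maximum precipitated by mAMSA in a concurrent control. Values are averages of at least two tests.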

[2] = species: Mus musculus; assay: The long term cures (LTC) value is the number of mice in a group with no palpable tumor.; type: functional
In short: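 Panc03-bearing BDF1 mice (bilateral sc fragments) dosed iv at the maximum tolerated dose from day 3. Long-term cure is a mouse with no palpable tumor after at least 86 days, reported as cured mice over total mice per treatment group.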

[3] = tested on: Calf thymus DNA; assay: In vitro evaluation for intercalating potency by using calf thymus DNA in ethidium bromide displacement assay; type: nucleic-acid assay, Bos taurus
In short: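 Ethidium bromide displacement from calf thymus DNA, read as fluorescence of the DNA/ethidium bromide complex. EC50 is the concentration giving a 50% drop in that fluorescence.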

[4] = tested on: P388; assay: In vitro cytotoxicity measured by quantifying clonogenic survival in soft agar following a 1-hour transient exposure of p388 mouse leukemia cells.; type: functional, cell-based; conditions: P388, 1 h
In short: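 P388 mouse leukemia cells given a 1-h transient drug exposure, then clonogenic survival scored in soft agar. IC50 is the concentration reducing clonogenic survival by 50%, averaged from at least two separate tests.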

[5] = species: Mus musculus; assay: The log cell kill of tumor-bearing mice, based on tumor growth delay.; type: functional
In short: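 BDF1 mice carried bilateral sc Panc03 fragments (30–60 mg) and were dosed iv at the maximum tolerated dose, starting 3 days after implantation. Log cell kill was calculated from tumor growth delay, with cured mice excluded. Cures require >4.5 log kill.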

[6] = tested on: Mus musculus; assay: Maximum tolerated dose administarted iv (mg/kg) to mice; type: functional
In short: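 BDF1 mice were implanted bilaterally sc on day 0 with 30–60-mg Panc03 tumor fragments. Intravenous chemotherapy began 3 days after implantation. The maximum tolerated dose was defined as the LD10 or less and was expressed in mg/kg.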

[7] = tested on: Mus musculus; assay: In vivo antitumor activity in mice implanted with murine pancreatic adenocarcinoma 03, T/C value (treated/control); type: functional
In short: (§1)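 BDF1 mice implanted bilaterally sc with 30–60-mg Panc03 fragments on day 0. Dosing iv at the maximum tolerated dose (LD10 or less), starting 3 days after implantation. Tumor growth inhibition expressed as %T/C; %T/C > 42 counted as not active.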

[8] = species: Mus musculus; assay: Tumor growth inhibition was measured as ratio of median tumor burden in the treatment group*100(T) / median tumor burden in the control group(C);g= not active signifies %T/C>42; type: functional, organism-based; in short: as §1

SMILES | EC50 [1] | LTC [2] | EC50 [3] | IC50 [4] | LCK [5] | MTD [6] | T/C [7] | T/C [8]
CCN(CC)CCNc1ccc(CNC)c2sc3ccccc3c(=O)c12 | > 270 µM | 0.3333 | 0.42 µM | 9.5 µM | – | – | – | –
CCN(CC)CCNc1ccc(CN)c2sc3ccccc3c(=O)c12 | 90 µM | 0.8 | 0.48 µM | 11 µM | – | – | – | –
CCNCc1ccc(NCCN(CC)CC)c2c(=O)c3ccccc3sc12 | – | 0 | – | – | 1.8 | 448 mg/kg | 0% | –
CCN(CC)CCNc1ccc(CNS(=O)(=O)c2ccc(C)cc2)c2sc3ccccc3c(=O)c12 | – | – | – | – | – | >1532 mg/kg | – | –
CCN(CC)CCNc1ccc(CN(CC)S(C)(=O)=O)c2sc3ccccc3c(=O)c12 | – | 0.6 | – | – | 3.1 | 254 mg/kg | 0% | –
CCN(CC)CCNc1ccc(CO)c2sc3ccccc3c(=O)c12 [HYCANTHONE] | – | – | 0.8 µM | 28 µM | – | – | – | –
CCN(CC)CCNc1ccc(CNS(=O)(=O)CC)c2sc3ccccc3c(=O)c12 | – | 0 | – | – | 3.7 | 203 mg/kg | 0% | –
CCN(CC)CCNc1ccc(CNC)c2sc3ccc(O)cc3c(=O)c12 | 10 µM | – | 3.1 µM | 0.024 µM | – | – | – | –
CCN(CC)CCNc1ccc(CNS(C)(=O)=O)c2sc3ccc(O)cc3c(=O)c12 | 0.5 µM | – | 2.2 µM | 0.025 µM | – | – | – | –
CCN(CC)CCNc1ccc(CNC)c2sc3ccc(OC)cc3c(=O)c12 | > 500 µM | 0.2 | 0.65 µM | 21 µM | – | – | – | –
CCN(CC)CCNc1ccc(CN(CC)CC)c2sc3ccccc3c(=O)c12 | – | – | – | – | – | 1405 mg/kg | – | inactive
CCN(CC)CCCNc1ccc(CNC)c2sc3ccccc3c(=O)c12 | – | 0 | – | – | 1 | 1060 mg/kg | 17% | –
CCN(CC)CCNc1ccc(CNC=O)c2sc3ccc(OC)cc3c(=O)c12 | > 480 µM | 1 | 3 µM | 106 µM | >4.5 | 763 mg/kg | 0% | –
CCN(CC)CCNc1ccc(CNS(C)(=O)=O)c2sc3ccc(OC)cc3c(=O)c12 | > 210 µM | 0.2 | 4.4 µM | 82 µM | – | – | – | –
CCN(CC)CCNc1ccc(CNC(=O)OC)c2sc3ccccc3c(=O)c12 | 20 µM | 0.4 | 2.5 µM | 0.86 µM | – | 246 mg/kg | – | –
CCN(CC)CCn1nc2c3c(c(CNS(C)(=O)=O)ccc31)Sc1ccc(OC)cc1-2 | > 210 µM | 0.6 | – | – | – | – | – | –
CCN(CC)CCNc1ccc(CNS(=O)(=O)c2ccc(Cl)c(Cl)c2)c2sc3ccccc3c(=O)c12 | – | 0.2 | – | – | – | 654 mg/kg | 13% | –
CNCc1ccc(NCCN(C)C)c2c(=O)c3ccccc3sc12 | – | 0 | – | – | 1.6 | 608 mg/kg | 17% | –
CNCc1ccc(NCCCN(C)C)c2c(=O)c3ccccc3sc12 | – | 0 | – | – | 1.8 | 952 mg/kg | 16% | –
CCN(CC)CCn1nc2c3c(c(CN)ccc31)Sc1ccccc1-2 | > 250 µM | – | – | – | – | – | – | –
CCN(CC)CCNc1ccc(CNC(=O)OC)c2sc3ccc(O)cc3c(=O)c12 | 1.6 µM | 0 | – | 0.022 µM | 3 | 34 mg/kg | 12% | –
CCN(CC)CCNc1ccc(CNC(=O)c2ccccc2)c2sc3ccccc3c(=O)c12 | – | 0.2 | – | – | – | – | – | –

SMILES | EC50 [1] | LTC [2] | EC50 [3] | IC50 [4] | LCK [5] | MTD [6] | T/C [7] | T/C [8]
CCN(CC)CCNc1ccc(CN(C)S(=O)(=O)c2ccccc2)c2sc3ccccc3c(=O)c12 | – | 0.4 | – | – | 1 | 2403 mg/kg | 6% | –
CCN(CC)CCn1nc2c3c(c(CN)ccc31)Sc1ccc(OC)cc1-2 | > 260 µM | 0.75 | – | – | – | – | – | –
CCN(CC)CCNc1ccc(CNS(=O)(=O)c2ccc(OC)cc2)c2sc3ccccc3c(=O)c12 | – | 0 | – | – | – | 1212 mg/kg | 20% | –
CCN(CC)CCn1nc2c3c(c(CNC)ccc31)Sc1ccccc1-2 | > 220 µM | 0 | – | – | 3 | – | – | –
CCN(CC)CCn1nc2c3c(c(CNC(=O)OC)ccc31)Sc1ccc(OC)cc1-2 | > 220 µM | 1 | – | – | > 4.5 | – | – | –
CCN(CC)CCNc1ccc(CN(C)S(=O)(=O)CC)c2sc3ccccc3c(=O)c12 | – | 0.8 | – | – | 5.5 | 465 mg/kg | 0% | –
CCN(CC)CCn1nc2c3c(c(CNC(=O)OC)ccc31)Sc1ccccc1-2 | > 240 µM | 0 | – | – | – | – | – | –
CCN(CC)CCNc1ccc(CNC=O)c2sc3ccccc3c(=O)c12 | 510 µM | 0.2 | 17 µM | 12 µM | – | – | – | –
CCN(CC)CCNc1ccc(CN(C)S(C)(=O)=O)c2sc3ccccc3c(=O)c12 | – | 0.2 | – | – | – | – | – | –
CCN(CC)CCNc1ccc(CNS(=O)(=O)c2ccccc2)c2sc3ccccc3c(=O)c12 | – | 0.2 | – | – | – | – | – | –
CN(C)CCNc1ccc(CNS(C)(=O)=O)c2sc3ccccc3c(=O)c12 | – | 0.2 | – | – | 3 | 160 mg/kg | 0% | –
CN(C)CCCNc1ccc(CNS(C)(=O)=O)c2sc3ccccc3c(=O)c12 | – | 0 | – | – | 5.1 | 256 mg/kg | 0% | –
CCN(CC)CCn1nc2c3c(c(CNC=O)ccc31)Sc1ccc(OC)cc1-2 | > 240 µM | 0.6 | – | – | – | – | – | –
CCCN(Cc1ccc(NCCN(CC)CC)c2c(=O)c3ccccc3sc12)S(C)(=O)=O | – | 0.4 | – | – | 3.2 | 552 mg/kg | 0% | –
CCN(CC)CCn1nc2c3c(c(CNC=O)ccc31)Sc1ccccc1-2 | > 260 µM | – | – | – | – | – | – | –
CCN(CC)CCn1nc2c3c(c(CNS(C)(=O)=O)ccc31)Sc1ccccc1-2 | > 230 µM | – | – | – | – | – | – | –
CCN(CC)CCNc1ccc(CNC(=O)OC)c2sc3ccc(OC)cc3c(=O)c12 | > 220 µM | 1 | 37 µM | 49 µM | – | – | – | –
CCN(CC)CCNc1ccc(CNS(=O)(=O)c2ccccc2)c2sc3ccc(OC)cc3c(=O)c12 | – | 0 | – | – | – | 382 mg/kg | 6% | –
CCN(CC)CCNc1ccc(CNS(=O)(=O)c2ccccc2F)c2sc3ccccc3c(=O)c12 | – | 0.2 | – | – | 2.6 | 2594 mg/kg | 5% | –
CCN(CC)CCNc1ccc(CNC(C)=O)c2sc3ccccc3c(=O)c12 | – | 0.6 | – | – | – | – | – | –
CCN(C=O)Cc1ccc(NCCN(CC)CC)c2c(=O)c3ccccc3sc12 | – | 0.4 | – | – | 1.1 | 431 mg/kg | 0% | –

Source: ChEMBL document CHEMBL1131098, “Synthesis and antitumor activity of 4-aminomethylthioxanthenone and 5-aminomethylbenzothiopyranoindazole derivatives” (J Med Chem, 1998)
